Sampled rows, rich in hits. Any-hit rate of the full collection: about 2.9%.
FGF22 binding: FGF22 (human) thermal shift binding; Q9HCT0; recombinant FGF22 thermal shift, SYPRO orange fluorescence; percent of sucrose octasulfate shift, DMSO zero; activity (Tm shift, normalised), % at 9.99 µM; 340,000 tested, 1.5% active; AID 651658;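 active = mean Tm shift, scaled 0 neutral to 100 positive control, at about 1.3% or above, every replicate too, limit read from the data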
Target sequence (Q9HCT0 whole entry, looked up): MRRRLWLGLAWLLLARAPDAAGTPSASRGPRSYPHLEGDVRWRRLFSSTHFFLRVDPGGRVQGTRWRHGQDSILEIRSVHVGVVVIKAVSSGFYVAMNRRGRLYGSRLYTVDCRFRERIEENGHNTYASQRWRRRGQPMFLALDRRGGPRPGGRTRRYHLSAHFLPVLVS
Ecoli rRNA inh: selective bacterial rRNA inhibition in E. coli; E. coli WT GFP vs humanized-ribosome RFP mutants, fluorescence, 24 h; active compounds read low; DMSO median 0, no signal -100; GFP signal change (wild-type ribosome), % (concentration not given with the values); 350,000 tested, 1.6% active; AID 720706;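 active = significant combined selectivity score with lowered wild-type GFP, culture density cut under 30%, mutant RFP and density less affected; inactive = any of these conditions unmet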
Cneo AK release: causes C. neoformans cell lysis; adenylate kinase release luminescence, 4 h; normalised: neutral wells 0, clomiphene wells 100; lysis activity, % at 15 µM; 360,000 tested, 0.2% active;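 active = mean lysis activity across replicates of at least 80%, whatever share of replicates individually reach that level; inactive = mean lysis activity below 80%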
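Assay system: log-phase C. neoformans yeast / Quantity: yeast cell density of 5 × 10^6 cells/mL / Medium: fresh YPD growth medium / Compound: single dose / Timing: static 4 h at 37 °C with compound, 1 h detection / Measured by: adenylate kinase release luminescence / Read-out: lysis from increased AK signal / Benchmarks: Clomiphene as positive lysis control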
Vif imaging: blocks HIV Vif function; HEK293T cells, Vif self-association by quenched fluorescence, imaging, 24 h; inhibition, % at 7.49 µM; 340,000 tested, 0.35% active; AID 602346; in the data active = inhibition above about 50%, passing the limit was not always enough
PGC1a acetyl inh: PGC1a acetylation modulation, inhibitor mode; U2OS PGC1a acetylation, AlphaScreen anti-acetyl-lysine; with virally co-expressed GCN5 acetyltransferase; inhibition, % at 15.6 µM; 350,000 tested, 0.17% active;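 active = every replicate shows inhibition of at least 40%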
PglD DTNB: PglD (C. jejuni) enzyme inhibition. 360,000 tested, 0.098% active. AID 602405. inhibition, % at 12.5 µM. purified PglD enzyme, DTNB colorimetric CoA detection; in the data active = inhibition above about 16%, passing the limit was not always enough
Hits are given with their value.

For CCOc1ccc(OCC)c(NC(=O)CSc2nc3cccnc3n2C)c1 the results were FGF22 binding inactive, Ecoli rRNA inh -33, Cneo AK release inactive, Vif imaging inactive, PGC1a acetyl inh inactive and PglD DTNB inactive.
For CCOC(=O)c1sc(NC(=O)CSC(=S)N2CCN(C)CC2)nc1C the results were FGF22 binding inactive, Ecoli rRNA inh -25, Cneo AK release inactive, Vif imaging inactive, PGC1a acetyl inh inactive and PglD DTNB inactive.
COc1ccc(S(=O)(=O)NNC(=S)NCCc2ccccc2)c(OC)c1 was read as FGF22 binding inactive, Ecoli rRNA inh -25, Cneo AK release inactive, Vif imaging inactive and PglD DTNB inactive.
CNC[C@@H]1Oc2c(NC(=O)Nc3ccc(OC)cc3)cccc2C(=O)N([C@H](C)CO)C[C@H]1C was read as FGF22 binding inactive, Ecoli rRNA inh inactive, Cneo AK release inactive, PGC1a acetyl inh inactive and PglD DTNB inactive.
Screening C[C@H](O)C#Cc1ccc2c(c1)O[C@H](CN(C)C(=O)c1ccccc1)[C@@H](C)CN([C@H](C)CO)S2(=O)=O returned FGF22 binding inactive, Ecoli rRNA inh inactive, Cneo AK release inactive, PGC1a acetyl inh inactive and PglD DTNB inactive.
Screening O=C1/C(=C/c2ccc(O)cc2)SC(=S)N1CC1CCCO1 (configuration not stated) returned FGF22 binding inactive, Ecoli rRNA inh -24, Vif imaging inactive and PGC1a acetyl inh inactive.
`C[C@H]1CN([C@@H](C)CO)S(=O)(=O)c2ccc(C#Cc3ccccc3F)cc2O[C@@H]1CN(C)C` gave FGF22 binding inactive, Ecoli rRNA inh inactive, Cneo AK release inactive, PGC1a acetyl inh inactive and PglD DTNB inactive.
For O=C(/C=C/c1ccco1)NC(=S)NNC(=O)c1ccco1 the results were FGF22 binding inactive, Ecoli rRNA inh -26, Cneo AK release inactive, PGC1a acetyl inh inactive and PglD DTNB inactive.
For O=C(/C=C\Nc1ccc2c(c1)OCO2)c1ccc2c(c1)OCO2 the results were FGF22 binding inactive, Ecoli rRNA inh inactive and Vif imaging inactive.
O=C(CSc1ncnc2c1cnn2-c1ccc(Cl)cc1)NCc1ccc2c(c1)OCO2 was read as Cneo AK release 600, Vif imaging inactive, PGC1a acetyl inh inactive and PglD DTNB inactive.
For N#Cc1nc(-c2ccccc2F)oc1NCc1cccc2c1OCO2 the results were FGF22 binding inactive, Ecoli rRNA inh -29, Cneo AK release inactive, Vif imaging inactive, PGC1a acetyl inh inactive and PglD DTNB inactive.
CN1[C@@H]2Cn3c(ccc(-c4ccccc4)c3=O)[C@H]1[C@@H](C(=O)NCC1CC1)[C@@H]2CO was read as FGF22 binding inactive, Ecoli rRNA inh inactive, Cneo AK release inactive and PglD DTNB inactive.
Nc1ccc(CSc2ccccc2)cc1 was read as FGF22 binding 43, Ecoli rRNA inh inactive, Cneo AK release inactive, Vif imaging inactive, PGC1a acetyl inh inactive and PglD DTNB inactive.
Cc1ccc(C(=O)NCC#N)cc1 was read as FGF22 binding inactive, Ecoli rRNA inh inactive and Vif imaging inactive.
COC(=O)N1C(=O)[C@@](c2ccc(OC)cc2)(C(C)C)N1C(=O)OC was read as Ecoli rRNA inh inactive, Cneo AK release inactive, Vif imaging inactive, PGC1a acetyl inh inactive and PglD DTNB inactive.
Screening O=C(NCC1CCCO1)c1ccc(NS(=O)(=O)c2ccccc2)cc1 (configuration not stated) returned FGF22 binding 45, Ecoli rRNA inh inactive, Vif imaging inactive and PGC1a acetyl inh inactive.
Screening CCOC(=O)/C(C#N)=C/c1cc2ccccc2nc1Cl returned FGF22 binding inactive, Ecoli rRNA inh inactive, Cneo AK release inactive, PGC1a acetyl inh inactive and PglD DTNB inactive.
CC(=O)N1CCc2c(sc(NC(=O)C3COc4ccccc4O3)c2C(N)=O)C1 (configuration not stated) was read as FGF22 binding inactive, Ecoli rRNA inh inactive, Cneo AK release inactive, Vif imaging inactive, PGC1a acetyl inh inactive and PglD DTNB inactive.
For COc1ccccc1CC(=O)Nc1ccon1 the results were FGF22 binding inactive, Ecoli rRNA inh inactive, Cneo AK release inactive, Vif imaging 56, PGC1a acetyl inh inactive and PglD DTNB inactive.
`CC(C)[C@H](NC(=O)Nc1ccc(Oc2ccccc2)cc1)C(=O)O` gave Cneo AK release inactive, Vif imaging inactive and PglD DTNB inactive.
COc1ccc(N2C(=O)CC(Sc3nnc(-c4ccccc4F)n3C)C2=O)cc1 (configuration not stated) was read as FGF22 binding 43, Ecoli rRNA inh inactive and Vif imaging inactive.

Compound activity: PubChem, Broad Institute
